Compounds with a hit are over-represented: about 4.3% of the library has one in this group of screens.
FLuc inh counter = firefly luciferase enzyme inhibitors, primary screen, artefact control for luciferase-based inhibitor screens, biochemical, luminescence, ATPLite. hit rate 1.5% among 200,000. 10 min. AID 1006, 2008. inhibition, % at 10 µM;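 active = inhibition above about 50% when tested at 10 µM, limit read from the data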
Target sequence (P08659 whole entry, looked up): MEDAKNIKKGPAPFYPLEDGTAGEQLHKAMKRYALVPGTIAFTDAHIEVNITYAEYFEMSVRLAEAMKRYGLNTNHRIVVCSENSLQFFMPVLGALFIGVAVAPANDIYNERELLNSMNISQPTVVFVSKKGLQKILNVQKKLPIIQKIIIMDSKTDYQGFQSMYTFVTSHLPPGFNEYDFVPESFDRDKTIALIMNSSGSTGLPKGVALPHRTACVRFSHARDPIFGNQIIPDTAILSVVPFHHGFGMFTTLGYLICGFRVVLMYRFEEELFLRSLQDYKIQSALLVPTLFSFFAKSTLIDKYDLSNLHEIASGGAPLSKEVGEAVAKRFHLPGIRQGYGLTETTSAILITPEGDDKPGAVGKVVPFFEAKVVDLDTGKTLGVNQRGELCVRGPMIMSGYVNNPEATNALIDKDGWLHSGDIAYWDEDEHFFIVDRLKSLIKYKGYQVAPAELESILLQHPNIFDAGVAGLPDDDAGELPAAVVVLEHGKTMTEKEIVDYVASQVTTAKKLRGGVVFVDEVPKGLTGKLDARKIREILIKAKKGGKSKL
FLuc act counter = FLuc activators, initial screening, artefact control for FLuc-dependent activation tests, biochemical, ATPlite luminescence | ATPlite luciferase biochemical, 10 min; 0 = ATP-free wells, 1 = DMSO control | Luciferin 4-monooxygenase (Photinus pyralis), P08659 | activation factor at 10 µM | AID 1027, 2008 | 200,000 tested, under 10 active;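 active = luciferase activation factor, scaled between plate controls, of at least 2 with compound at 10 µM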
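test system = cell-free luciferase reagent | medium = PBS as buffer for the ATP substrate | dosing = test compounds dosed from 2 mM stocks in 100% DMSO | incubation = 10 min at ambient temperature | detection = luminescence measurement of luciferase light output | benchmarks = low control with PBS replacing ATP, high control enzyme plus ATP without compound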
APP 5'UTR act = activators of APP 5'UTR luciferase reporter, primary screen, SH-SY5Y cells; activation, % at 2 µM; hit rate 1% among 190,000; SH-SY5Y APP 5'UTR luciferase reporter, luminescence; zero percent = DMSO vehicle wells; AID 1276, 2008;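 active = activation above a set limit, based on mean plus 3 SD of controls, cut at about 140% in these data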
sdo1 growth = growth rescue of sdo1-depleted yeast, primary screen, S. cerevisiae, bone marrow failure model; S. cerevisiae sdo1-depleted JHY4D growth rescue, OD600 30 h; stronger effect = higher value; pdr5 snq2 efflux-pump mutant strain; z-score at 10 µM; hit rate 0.21% among 140,000; AID 817, 2007;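 active = z-score above 3 at both the 24 hr and the 30 hr optical density reads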;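 also: z-score against mean and SD of all compound wells on the same plate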
STAT1 act = STAT1 signaling activators, primary screen, cell-based, HTS, luciferase reporter. NIH 3T3 STAT1-luciferase reporter, IFN-gamma, luminescence; 100% = IFN-gamma alone, no compound. hit rate 2.6% among 200,000. AID 932, 2007. activation (% of control), % at 5.5 µM;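 active = activation above the screen-wide mean activation plus 3 SD, cut at about 130% in these data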;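 also: raw ratio to IFN-gamma control signal so 100% means no change and 0% no light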
NF-kB expr up = activators of NF-kB expression in neurons, primary screen, cell-based, HTS. human neuronal cells, NF-kB reporter expression; stronger effect = higher value. fold change at 12.5 µM. hit rate 1.6% among 190,000; in the data active = fold change above about 3.3
An asterisk follows results filed as active; · = no result given.

SMILES | FLuc inh counter | FLuc act counter | APP 5'UTR act | sdo1 growth | STAT1 act | NF-kB expr up
CC1CCCCN1C(=O)c1cc(-c2ccc(Cl)c(Cl)c2)on1 (stereo unspecified) | -1.2 | 1 | 68.5 | -1.26 | 132.7* | 2.12
CCCc1cc(C(=O)Nc2ccccc2SC)no1 | 11.8 | 0.9 | 99.3 | -0.08 | 101.3 | 1.78
Cc1ccnc(NC(=O)/C=C/c2cccs2)c1 | 92.0* | 0.1 | 191.0* | 1.26 | 136.8* | 1.08
COc1cccc(-c2noc(-c3ccc(Br)o3)n2)c1 | 46.4 | 0.5 | 95.0 | · | 136.3* | 3.6*
COc1cccc2cc(-c3nc4ccccc4o3)c(=O)oc12 | 59.8* | 0.4 | 122.4 | · | 119.1 | 2.95
Cc1ccc2c(CN3CCN(S(=O)(=O)/C=C/c4ccccc4)CC3)cc(=O)oc2c1 | -3.8 | 1 | 6.3 | 0.32 | 95.6 | 0.88
COc1ccc(-c2ccc(C#N)c(OC(=O)c3c(Cl)cccc3Cl)n2)cc1 | -7.8 | 1.1 | · | -0.79 | 100.1 | 1.07
O=C(CSc1ncnc2c1cnn2CCO)Nc1cccc(C(F)(F)F)c1 | -6.2 | 1.1 | -2.1 | -0.11 | 98.2 | 0.8
Fc1ccc(-c2nc3n(n2)Cc2ccccc2-3)cc1 | 74.7* | 0.3 | 173.4* | 0.75 | 113.6 | 6.72*
COc1cc(OC)cc(C(=O)Nn2c(C)nc3ccccc3c2=O)c1 | -4.2 | 1 | -1.5 | -0.4 | 100.7 | 0.49
OCCC1CN(Cc2cn[nH]c2C2CCCCC2)CCN1C1CCCCC1 (stereo unspecified) | -3.5 | 1 | 9.0 | · | 110.1 | 1.1
Cc1ccc(NC(=O)Cn2cccc2)c(Br)c1 | 0.0 | 1 | -1.9 | 0.54 | 108.1 | 1.73
Cc1ccc(NC(=O)c2cnccn2)cc1 | 26.5 | 0.7 | 42.6 | · | 133.8* | 2.15
CCN(CC)c1ccc(-n2cc3c(=O)n(C)c(=O)n(C)c3c2)cc1 | 3.5 | 1 | 7.4 | -1 | 96.9 | 1.11
O=C(N/N=C/c1cc(Cl)ccc1O)c1ccc(Br)cc1 | 8.6 | 0.9 | -56.4 | -1.58 | 100.4 | 1.37
CC(Sc1nc2c(cc1C#N)CCCCC2)C(=O)O (stereo unspecified) | -3.7 | 1 | 26.2 | · | 97.0 | 1.05
Cn1cccc1C(=O)OCc1cc(Cl)cc2c1OCOC2 | -4.7 | 1 | 52.4 | -1.52 | 144.6* | 2.18
Cc1ccc2c(c1)sc[n+]2Cc1ccccc1 | 9.9 | 0.9 | 28.4 | -0.64 | 135.3* | 2.15
CCn1c(C)nc2cc(C#N)ccc21 | -6.1 | 1.1 | -16.5 | · | 102.6 | 1.27
COc1cccc(-c2cc(C(=O)Nc3cc(OC)c(OC)c(OC)c3)no2)c1 | -5.6 | 1.1 | 0.3 | -2.25 | 97.1 | 0.87
CCOC(=O)c1ccc(NC(=O)Oc2ccccc2)cc1 | -9.4 | 1.1 | 13.9 | -0.65 | 106.0 | 1.27
O=C(/C=C/Nc1ccc(F)cc1F)c1cccs1 | 97.7* | 0 | 106.7 | -1.07 | 98.7 | 3.83*
CC(OC(=O)Cc1c(F)cccc1Cl)C(=O)NCCC1=CCCCC1 (stereo unspecified) | -0.5 | 1 | 4.0 | -0.88 | 100.4 | 1.01
CCSc1c(-c2ccccc2)nc2c(C)cccc2c1C(=O)O | -3.5 | 1 | 4.7 | 0.07 | 97.4 | 1.12
COc1ccc(CCNC(=O)[C@@H](NC(=O)c2ccccc2F)C(C)C)cc1OC | -3.9 | 1 | 12.6 | · | 95.7 | 1.19
SMILES | FLuc inh counter | FLuc act counter | APP 5'UTR act | sdo1 growth | STAT1 act | NF-kB expr up
O=C(/C=C/c1ccco1)NCc1ccccn1 | -0.8 | 1 | 3.5 | · | 105.5 | 1.26
O=C(Cc1ccc(Br)cc1)c1ccc(O)cc1O | 0.5 | 1 | 41.0 | -2.64 | 130.2* | 1.88
O=C(NC(Cc1c[nH]c2ccccc12)C(=O)NCc1ccc(F)cc1)OCc1ccccc1 (stereo unspecified) | -6.7 | 1.1 | 8.5 | -0.1 | 107.4 | 0.97
O=C(c1ccc(N2CCCCS2(=O)=O)cc1)N1CCN(c2ccc(N3CCOCC3)nn2)CC1 | -0.7 | 1 | 4.5 | 0.54 | 101.9 | 1.05
C=CCN=C1NN=C(c2cc(C)n(CCOC)c2C)CS1 | 89.0* | 0.1 | 1.9 | 0.1 | 77.7 | 0.2
CC(=O)c1cnc(Nc2cccc(Cl)c2Cl)s1 | -2.0 | 1 | 69.2 | · | 135.5* | 1.97
Cc1cc(/C=C2/NC(=O)N(c3ccccc3)C2=O)c(C)n1C(C)C | 26.5 | 0.7 | 62.0 | 0.78 | 128.8* | 1.34
Brc1ccc(-c2nnc(-c3cccc(Br)c3)o2)cc1 | 5.7 | 0.9 | 1.0 | 0 | 110.2 | 1.36
CCCc1cc(C(=O)Nc2nccs2)cs1 | 61.0* | 0.4 | 152.0* | -1.55 | 129.5* | 6.71*
Nc1cccc(CN2CCCC2)c1 | -1.1 | 1 | 10.9 | · | 106.2 | 0.91
Cc1ccn2cc(CSc3ccccc3)nc2c1 | 42.0 | 0.6 | 171.9* | 8.34 | 130.8* | 6.3*
CCN(CC)C(=O)Oc1ccc2c(=O)c(-c3ccc(OC)cc3)coc2c1 | 0.7 | 1 | 74.1 | -0.56 | 143.6* | 1.79
O=C(COc1ccccc1F)N/N=C1\CCCc2ccccc21 | 14.8 | 0.9 | 48.3 | 0.33 | 138.9* | 3
Cc1cc2nc(N)sc2cc1C | 42.3 | 0.6 | 73.1 | 0.84 | 104.5 | 2.59
O=C(Nc1ccc(Cl)cc1)Nc1cccc(C(=O)O)c1 | 76.3* | 0.2 | 1.0 | · | 17.8 | 1.99
COc1ccc(NC2=C(Cl)C(=O)N(CCc3ccccc3)C2=O)cc1 | 1.5 | 1 | 86.6 | 0.27 | 142.3* | 2.83
Clc1ccc(-n2nnc(-c3cccnc3Cl)n2)cc1Cl | 16.1 | 0.8 | 164.4* | · | 135.4* | 2.52
CCn1nnc(NC(=O)c2sc3ccccc3c2Cl)n1 | 67.1* | 0.3 | 66.8 | 0.14 | 121.3 | 2.46
C=CCN(CC=C)S(=O)(=O)c1ccc(NC(=S)NC(=O)c2ccco2)cc1 | -7.1 | 1.1 | -0.1 | -1 | 99.5 | 1
O=C(O)C(Sc1ccncn1)c1ccccc1 (stereo unspecified) | -5.8 | 1.1 | -2.0 | · | 103.3 | 0.99
O=C(COC(=O)c1ccccc1[N+](=O)[O-])c1ccc(C2CCCCC2)cc1 | 80.5* | 0.2 | 35.6 | -0.53 | 83.9 | 0.42
COC(=O)c1cnn(-c2ccccc2)c1-n1cccc1C=O | -5.5 | 1.1 | -20.7 | · | 99.0 | 1.1
CC(C)C(=O)Nc1ccc(S(=O)(=O)Nc2nccc(/C=C/c3ccccc3)n2)cc1 | -5.6 | 1.1 | -5.2 | 1.1 | 92.6 | 1.04
c1csc(-c2noc(COc3ccc4c(c3)CCCC4)n2)c1 | 5.1 | 0.9 | 125.7 | -0.77 | 132.1* | 4.4*
Cc1cc(C(=O)COC(=O)c2ccc[nH]c2=O)c(C)n1-c1ccc(F)cc1 | 79.1* | 0.2 | 83.7 | 0.84 | 109.3 | 0.51

Source: PubChem BioAssay (several laboratories)
